Laboratory results reported in ChEMBL document CHEMBL3576819, “Design, synthesis, biological evaluation and molecular docking studies of phenylpropanoid derivatives as potent anti-hepatitis B virus agents” (Eur J Med Chem, 2015).

Experiments:
Hepatitis B virus [1] = test: Antiviral activity against Hepatitis B virus infected in human HepG2.2.15 cells assessed as cell survival at 150 uM after 9 days (reference value: 100%); type: functional; details: HepG2 2.2.15, 216 h
How it was run: (§1)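 HepG2.2.15 cells (MEM, 10% FBS, 380 µg/ml G418, 37 °C, 5% CO2) seeded at 1×10^5 cells/ml, cultured 24 h, then exposed to various drug concentrations; drug-containing medium renewed every 3 d. OD read at 450 nm after 9 days; percent cell death calculated; CC50 = concentration killing 50% of cells. Means of at least two experiments.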

Hepatitis B virus [2] = test: Antiviral activity against Hepatitis B virus infected in human HepG2.2.15 cells assessed as inhibition of HBsAg secretion at 37.5 uM after 6 days by ELISA; type: functional; details: HepG2 2.2.15, 144 h
How it was run: (§2)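 HepG2.2.15 cells (MEM, 10% FBS, 380 µg/ml G418) seeded at 1×10^5 cells/ml, held 24 h at 37 °C, then treated with various drug concentrations; medium with drug renewed every 3 d for up to 9 d. Culture medium sampled on days 3, 6 and 9, stored at -20 °C, and assayed for secreted antigen. Lamivudine as positive control; IC50 = 50% inhibition of secretion; means of at least two experiments.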

Hepatitis B virus [3] = test: Antiviral activity against Hepatitis B virus infected in human HepG2.2.15 cells assessed as inhibition of HBeAg secretion at 37.5 uM after 9 days by ELISA; type: functional; details: HepG2 2.2.15, 216 h; how it was run: as §2
Hepatitis B virus [4] = test: Antiviral activity against Hepatitis B virus infected in human HepG2.2.15 cells assessed as inhibition of HBeAg secretion at 37.5 uM after 6 days by ELISA; type: functional; details: HepG2 2.2.15, 144 h; how it was run: as §2
Hepatitis B virus [5] = test: Antiviral activity against Hepatitis B virus infected in human HepG2.2.15 cells assessed as inhibition of HBsAg secretion at 37.5 uM after 9 days by ELISA; type: functional; details: HepG2 2.2.15, 216 h; how it was run: as §2
Hepatitis B virus [6] = test: Antiviral activity against Hepatitis B virus infected in human HepG2.2.15 cells assessed as inhibition of HBeAg secretion at 75 uM after 3 days by ELISA; type: functional; details: HepG2 2.2.15, 72 h; how it was run: as §2
Hepatitis B virus [7] = test: Antiviral activity against Hepatitis B virus infected in human HepG2.2.15 cells assessed as cell survival at 300 uM after 9 days (reference value: 100%); type: functional; details: HepG2 2.2.15, 216 h; how it was run: as §1
Hepatitis B virus [8] = test: Antiviral activity against Hepatitis B virus infected in human HepG2.2.15 cells assessed as inhibition of HBsAg secretion at 300 uM after 9 days by ELISA; type: functional; details: HepG2 2.2.15, 216 h; how it was run: as §2
Hepatitis B virus [9] = test: Antiviral activity against Hepatitis B virus infected in human HepG2.2.15 cells assessed as inhibition of HBeAg secretion at 150 uM after 3 days by ELISA; type: functional; details: HepG2 2.2.15, 72 h; how it was run: as §2
Hepatitis B virus [10] = test: Antiviral activity against Hepatitis B virus infected in human HepG2.2.15 cells assessed as inhibition of HBsAg secretion by ELISA; type: functional, organism-based; details: HepG2 2.2.15; how it was run: as §2
Hepatitis B virus [11] = test: Antiviral activity against Hepatitis B virus infected in human HepG2.2.15 cells assessed as inhibition of HBsAg secretion at 150 uM after 3 days by ELISA; type: functional; details: HepG2 2.2.15, 72 h; how it was run: as §2
Hepatitis B virus [12] = test: Antiviral activity against Hepatitis B virus infected in human HepG2.2.15 cells assessed as inhibition of HBsAg secretion at 300 uM after 6 days by ELISA; type: functional; details: HepG2 2.2.15, 144 h; how it was run: as §2
[13] = Selectivity index, ratio of CC50 for human HepG2.2.15 cells to IC50 for Hepatitis B virus infected in human HepG2.2.15 cells assessed as inhibition of HBsAg secretion; type: functional
How it was run: (§3)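 Selectivity index computed as CC50/IC50, with CC50 from cell death of HepG2.2.15 cells after 9 days of treatment (OD 450 nm) and IC50 from 50% inhibition of HBeAg or HBsAg secretion in the same cells; medium with drug renewed every 3 d.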

Hepatitis B virus [14] = test: Antiviral activity against Hepatitis B virus infected in human HepG2.2.15 cells assessed as inhibition of HBsAg secretion at 75 uM after 9 days by ELISA; type: functional; details: HepG2 2.2.15, 216 h; how it was run: as §2
Hepatitis B virus [15] = test: Antiviral activity against Hepatitis B virus infected in human HepG2.2.15 cells assessed as inhibition of HBsAg secretion at 150 uM after 9 days by ELISA; type: functional; details: HepG2 2.2.15, 216 h; how it was run: as §2
Hepatitis B virus [16] = test: Antiviral activity against Hepatitis B virus infected in human HepG2.2.15 cells assessed as inhibition of HBsAg secretion at 75 uM after 6 days by ELISA; type: functional; details: HepG2 2.2.15, 144 h; how it was run: as §2
Hepatitis B virus [17] = test: Antiviral activity against Hepatitis B virus infected in human HepG2.2.15 cells assessed as inhibition of HBsAg secretion at 37.5 uM after 3 days by ELISA; type: functional; details: HepG2 2.2.15, 72 h; how it was run: as §2
[18] = Cytotoxicity against human HepG2.2.15 cells assessed as cell death after 9 days by MTT assay; type: cell-based, HepG2 2.2.15; how it was run: as §1
Hepatitis B virus [19] = test: Antiviral activity against Hepatitis B virus infected in human HepG2.2.15 cells assessed as inhibition of HBeAg secretion by ELISA; type: functional, organism-based; details: HepG2 2.2.15; how it was run: as §2
Hepatitis B virus [20] = test: Antiviral activity against Hepatitis B virus infected in human HepG2.2.15 cells assessed as inhibition of HBeAg secretion at 150 uM after 9 days by ELISA; type: functional; details: HepG2 2.2.15, 216 h; how it was run: as §2
Hepatitis B virus [21] = test: Antiviral activity against Hepatitis B virus infected in human HepG2.2.15 cells assessed as cell survival at 75 uM after 9 days (reference value: 100%); type: functional; details: HepG2 2.2.15, 216 h; how it was run: as §1
Hepatitis B virus [22] = test: Antiviral activity against Hepatitis B virus infected in human HepG2.2.15 cells assessed as inhibition of HBeAg secretion at 150 uM after 6 days by ELISA; type: functional; details: HepG2 2.2.15, 144 h; how it was run: as §2
Hepatitis B virus [23] = test: Antiviral activity against Hepatitis B virus infected in human HepG2.2.15 cells assessed as inhibition of HBeAg secretion at 300 uM after 9 days by ELISA; type: functional; details: HepG2 2.2.15, 216 h; how it was run: as §2
Hepatitis B virus [24] = test: Antiviral activity against Hepatitis B virus infected in human HepG2.2.15 cells assessed as inhibition of HBeAg secretion at 37.5 uM after 3 days by ELISA; type: functional; details: HepG2 2.2.15, 72 h; how it was run: as §2
Hepatitis B virus [25] = test: Antiviral activity against Hepatitis B virus infected in human HepG2.2.15 cells assessed as inhibition of HBeAg secretion at 300 uM after 6 days by ELISA; type: functional; details: HepG2 2.2.15, 144 h; how it was run: as §2
Hepatitis B virus [26] = test: Antiviral activity against Hepatitis B virus infected in human HepG2.2.15 cells assessed as inhibition of HBsAg secretion at 150 uM after 6 days by ELISA; type: functional; details: HepG2 2.2.15, 144 h; how it was run: as §2
Hepatitis B virus [27] = test: Antiviral activity against Hepatitis B virus infected in human HepG2.2.15 cells assessed as inhibition of HBsAg secretion at 300 uM after 3 days by ELISA; type: functional; details: HepG2 2.2.15, 72 h; how it was run: as §2
[28] = Selectivity index, ratio of CC50 for human HepG2.2.15 cells to IC50 for Hepatitis B virus infected in human HepG2.2.15 cells assessed as inhibition of HBeAg secretion; type: functional; how it was run: as §3
Hepatitis B virus [29] = test: Antiviral activity against Hepatitis B virus infected in human HepG2.2.15 cells assessed as inhibition of HBeAg secretion at 300 uM after 3 days by ELISA; type: functional; details: HepG2 2.2.15, 72 h; how it was run: as §2
Hepatitis B virus [30] = test: Antiviral activity against Hepatitis B virus infected in human HepG2.2.15 cells assessed as inhibition of HBsAg secretion at 75 uM after 3 days by ELISA; type: functional; details: HepG2 2.2.15, 72 h; how it was run: as §2
Hepatitis B virus [31] = test: Antiviral activity against Hepatitis B virus infected in human HepG2.2.15 cells assessed as cell survival at 37.5 uM after 9 days (reference value: 100%); type: functional; details: HepG2 2.2.15, 216 h; how it was run: as §1
Hepatitis B virus [32] = test: Antiviral activity against Hepatitis B virus infected in human HepG2.2.15 cells assessed as inhibition of HBeAg secretion at 75 uM after 6 days by ELISA; type: functional; details: HepG2 2.2.15, 144 h; how it was run: as §2
Hepatitis B virus [33] = test: Antiviral activity against Hepatitis B virus infected in human HepG2.2.15 cells assessed as inhibition of HBeAg secretion at 75 uM after 9 days by ELISA; type: functional; details: HepG2 2.2.15, 216 h; how it was run: as §2

IC50 (Hepatitis B virus [10]): 75.8 µM | IC50 (Hepatitis B virus [19]): 118 µM
Structure (SMILES): O=C(/C=C/c1ccc2c(c1)OCO2)O/N=C/c1cccs1
viability at 150 µM (Hepatitis B virus [1]): 92.2% | inhibition at 37.5 µM (Hepatitis B virus [2]): 29.6% | inhibition at 37.5 µM (Hepatitis B virus [3]): 25.4% | inhibition at 37.5 µM (Hepatitis B virus [4]): 20.6% | inhibition at 37.5 µM (Hepatitis B virus [5]): 29.7% | inhibition at 75 µM (Hepatitis B virus [6]): 25.7% | viability at 300 µM (Hepatitis B virus [7]): 79.4% | inhibition at 300 µM (Hepatitis B virus [8]): 88.1% | inhibition at 150 µM (Hepatitis B virus [9]): 33.5% | inhibition at 150 µM (Hepatitis B virus [11]): 46.3% | inhibition at 300 µM (Hepatitis B virus [12]): 87.5% | Ratio CC50/IC50 [13]: 3.51 | inhibition at 75 µM (Hepatitis B virus [14]): 52% | inhibition at 150 µM (Hepatitis B virus [15]): 63.1% | inhibition at 75 µM (Hepatitis B virus [16]): 45.4% | inhibition at 37.5 µM (Hepatitis B virus [17]): 20.4% | CC50 at 216 h [18]: 266 µM | inhibition at 150 µM (Hepatitis B virus [20]): 51.5% | viability at 75 µM (Hepatitis B virus [21]): 105% | inhibition at 150 µM (Hepatitis B virus [22]): 46.1% | inhibition at 300 µM (Hepatitis B virus [23]): 71.6% | inhibition at 37.5 µM (Hepatitis B virus [24]): 15.9% | inhibition at 300 µM (Hepatitis B virus [25]): 63.2% | inhibition at 150 µM (Hepatitis B virus [26]): 63.2% | inhibition at 300 µM (Hepatitis B virus [27]): 58.3% | Ratio CC50/IC50 [28]: 2.26 | inhibition at 300 µM (Hepatitis B virus [29]): 51.3% | inhibition at 75 µM (Hepatitis B virus [30]): 32.1% | viability at 37.5 µM (Hepatitis B virus [31]): 112% | inhibition at 75 µM (Hepatitis B virus [32]): 32% | inhibition at 75 µM (Hepatitis B virus [33]): 42.9%
